# Screening data deposited in PubChem BioAssay by several laboratories.
# Only some compounds are listed: those with a hit (about 2.5% of all), similar ones and a draw of the others.
# Tb hexokinase – Trypanosoma brucei hexokinase 1 inhibitors, primary screen, biochemical, G6PDH-coupled NADH absorbance, MLSCN library; hexokinase 1 [Trypanosoma brucei]; recombinant TbHK1, G6PDH-coupled NADH A340; inhibition, % at 10 µM; 220,000 tested, 0.11% active; AID 1430, 2008;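 active = inhibition of 50% or more in the single-dose primary screen; inactive = inhibition below 50%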
# PHOSPHO1 block – PubChem AID 1565; inhibition, % at 13.3 µM; recombinant PHOSPHO1, absorbance phosphatase assay; 290,000 tested, 1.1% active; Phosphoethanolamine/phosphocholine phosphatase (Homo sapiens), Q8TCT1; in the data active = inhibition above about 60%
# Target sequence (Q8TCT1 whole entry, looked up): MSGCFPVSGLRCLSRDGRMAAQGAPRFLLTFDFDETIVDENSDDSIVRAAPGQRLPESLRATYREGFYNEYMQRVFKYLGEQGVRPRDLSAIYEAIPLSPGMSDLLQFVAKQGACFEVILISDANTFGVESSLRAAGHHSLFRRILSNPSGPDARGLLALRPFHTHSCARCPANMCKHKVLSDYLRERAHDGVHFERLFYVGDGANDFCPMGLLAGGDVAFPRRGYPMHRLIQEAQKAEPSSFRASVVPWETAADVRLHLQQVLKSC
# HKDC1 inh – HKDC1 hexokinase inhibitors, primary screen, biochemical, fluorescence, uHTS. inhibition, % at 20 µM. AID 493160, 2011. recombinant HKDC1, G6PDH/diaphorase resazurin coupled fluorescence. 340,000 tested, 0.16% active. Q2TB90;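 active = inhibition above about 35% when tested at 20 µM, limit read from the data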;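 also: plate controls were DMSO wells with enzyme for no effect and DMSO wells lacking enzyme for full effect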
#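 Test system: Recombinant HKDC1 (HK5) hexokinase enzyme, produced in-house | Input: HKDC1 at 5 µg/mL | Buffer or medium: Tris pH 8.0 buffer with MgCl2, Tween-20, BSA, BME | Schedule: 90 min reaction incubation at room temperature, dark | Technique: Resazurin-to-resorufin fluorescence via G6PDH and diaphorase coupling, 525/613 nm | Controls: DMSO wells with and without enzyme mix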
# PfGluPho inh – PfG6PD enzyme inhibitors, primary screen, biochemical, fluorescence intensity, uHTS. 350,000 tested, 0.78% active. AID 504690, 2011. PfGluPho enzyme, NADPH resazurin-diaphorase fluorescence. inhibition, % at 20 µM;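 active = inhibition reaching at least a set limit at 20 µM in the primary screen, cut at about 59% in these data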;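 also: 0% = DMSO wells with substrate and 100% = DMSO wells lacking glucose-6-phosphate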
# PGE2 EP2 inh – human EP2 receptor antagonists, primary screen, TR-FRET cAMP, C6 glioma cells; Prostaglandin E2 receptor EP2 subtype (Homo sapiens), P43116; C6 glioma cells expressing human EP2; cells stimulated with saturating PGE2; inhibition, % at 25 µM; 260,000 tested, 0.52% active;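 active = percent inhibition above 40 after rounding to a whole number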;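 also: rat C6 glioma host cells with rolipram phosphodiesterase inhibitor present; the protocol text gives 20 µM as final concentration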
# Target sequence (P43116 whole entry, looked up): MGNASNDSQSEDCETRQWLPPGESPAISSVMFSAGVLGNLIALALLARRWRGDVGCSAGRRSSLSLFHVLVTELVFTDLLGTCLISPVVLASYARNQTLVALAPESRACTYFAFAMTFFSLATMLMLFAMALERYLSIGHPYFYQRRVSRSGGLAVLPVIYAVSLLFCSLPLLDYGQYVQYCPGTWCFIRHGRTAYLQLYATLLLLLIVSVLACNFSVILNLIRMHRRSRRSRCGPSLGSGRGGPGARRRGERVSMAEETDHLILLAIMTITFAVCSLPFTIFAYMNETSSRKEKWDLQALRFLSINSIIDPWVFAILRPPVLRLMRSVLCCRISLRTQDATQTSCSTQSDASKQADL
# EP2 mod – EP2 receptor modulators, cAMP readout, primary screen, cell-based, HTRF cAMP, PGE2 stimulation. EP2-expressing cells, cAMP HTRF FRET, PGE2 co-stimulation. induction, % at 25 µM. 260,000 tested, 0.83% active. AID 940, 2007;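 active = compounds whose cAMP rise, as percent of the full-agonist control response, exceeds 60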;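 also: rat C6 glioma line stably carrying human EP2 under a CMV promoter; the protocol text gives 20 µM as final concentration; 100% = response of wells given 1 µM PGE2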
# Numbers without * were called inactive; nt = no result given; ! = not confirmed by another sample.
SMILES,Tb hexokinase,PHOSPHO1 block,HKDC1 inh,PfGluPho inh,PGE2 EP2 inh,EP2 mod
CC(C)N(Cc1cnn(C)c1)C(=O)C1CCC(=O)N(CCc2cccc(F)c2)C1 (stereo not drawn),nt,61*,-7,-12,nt,nt
COC(=O)c1ccc(OCC(=O)c2ccc(O)cc2O)cc1,-37,-42,0,-16,1,-7
O=C1/C(=C/c2ccccc2F)SC(=S)N1CCC(=O)N1CCCCC1CCO (stereo not drawn),nt,64*,8,-2,nt,nt
CCc1cc2cc(OC)ccc2nc1SCC(=O)Nc1ccccc1OC,nt,nt,nt,nt,11,45
Cc1cc(C(F)(F)F)nc(NCc2cccnc2)n1,79*,6,0,-18,5,18
CCOCCCNC(=S)NCCNc1nc2c(C)cccc2cc1C#N,-7,61*,6,8,6,-11
CCSc1nc2c(c(=O)n(C)c(=O)n2C)n1Cc1cccc2ccccc12,nt,nt,nt,nt,13,72*
Cc1ccccc1Nc1nc(-c2sc(NC(=O)c3ccco3)nc2C)cs1,-8,66*,-6,16,12,-9
Cc1ccc2cc(C(c3nnnn3Cc3ccccc3)N3CCC(C)CC3)c(=O)[nH]c2c1C (stereo not drawn),nt,nt,nt,nt,15,-12
C=CCc1cc(C)ccc1OCCOCCC(C(=O)OCC)C(=O)OCC,-6,-3,-5,4,13,62*
Cc1cc(=S)c2cc(Br)ccc2[nH]1,nt,nt,nt,nt,21,66*
CCOC(=O)CNC(=O)CSc1nc2nc(C)c(Br)cc2[nH]1,4,74*,2,-23,19,9
c1ccc2[nH]c(SN3CCOCC3)nc2c1,0,102*,nt,nt,3,16
Cc1cc2nnc(SCC(=O)NNC(=O)COc3ccccc3)n2c2ccccc12,nt,nt,nt,nt,11,-8
CSc1nc(N)c(NC(=O)c2ccc(Br)o2)c(=O)[nH]1,nt,66*,5,-5,nt,nt
O=C(Nc1nccs1)c1c(O)c2c([nH]c1=O)CCCC2,-19,3,2,3,4,7
O=C(O)c1ccccc1CSc1nnc2c(n1)[nH]c1ccccc12,-11,-58,0,36,15,61*
C#CCOCCOCCOCCNc1nc(N2CCOCC2)nc(N2CCN(C(=O)CCCCCCCCCCNC(=O)[C@H](CO)n3cc(CCCCCN)nn3)CC2)n1,nt,nt,0,-6,nt,nt
Nc1nc2ccccc2[nH]1,nt,14,-3,-2,nt,nt
CCOc1ccc2[nH]c(=O)c(C(c3nnnn3C(C)(C)C)N3CCN(c4ccccc4)CC3)cc2c1 (stereo not drawn),nt,nt,nt,nt,12,-20
CCCN1C(=O)C(O)(CC(=O)c2ccc3ccccc3c2)c2ccccc21 (stereo not drawn),nt,nt,nt,nt,13,-13
Cc1cc(C)c(NC(=O)CSc2nnc3c(n2)[nH]c2ccccc23)c(C)c1,nt,nt,nt,nt,17,-72
Cc1ccc(CN2CCN(C(=O)C3CCCO3)CC2)cc1 (stereo not drawn),3,7,-9,-4,13,7
O=C(CCc1ccccc1)N1CCC(n2nc(-c3ccco3)ccc2=O)CC1,nt,nt,nt,nt,nt,-42
CCOC(=O)c1c(NC(=O)c2ccc(N3C(=O)[C@@H]4[C@H](C3=O)[C@H]3C=C[C@@H]4C3)cc2)sc2c1CCCC2,-16,4,-3,5,5,39
SMILES,Tb hexokinase,PHOSPHO1 block,HKDC1 inh,PfGluPho inh,PGE2 EP2 inh,EP2 mod
Cc1ccc2[nH]c(=O)c(C(c3nnnn3CC3CCCO3)N3CCCc4ccccc43)cc2c1 (stereo not drawn),-10,86*,6,27,1,26
O=C(O)c1ccc(Cl)c2c1C1C=CCC1C(c1ccccn1)N2 (stereo not drawn),-7,83*,nt,nt,10,8
Cc1ccccc1-n1c(N)c(C(=O)Nc2ccc(F)cc2)sc1=S,-8,-79,-2,34,7,-47
Cc1nnc(NC(=O)c2cccc(S(=O)(=O)N3CCCC3)c2)s1,nt,18,-3,-6,nt,nt
COc1ccc(NC(=O)C2CCN(S(=O)(=O)c3cccnc3)CC2)cc1Cl,2,70*,0,12,8,-38
CC(C)(C)NC(=O)C1CCN(C(=O)c2ccc(Cl)cc2)CC1,nt,nt,nt,nt,15,-17
Cc1ccc(NC(=O)C2CCCN(c3nccc(C)n3)C2)cc1 (stereo not drawn),nt,nt,nt,nt,7,-43
N#CCSc1nc2ccc(N3CCCCC3)cc2c(=O)n1Cc1ccccc1,-6,67*,24,23,10,nt
COc1ccc(-c2ccc(=O)n(CC3CCN(C(=O)C4CCCCC4)CC3)n2)cc1,nt,nt,nt,nt,nt,-38
O=[N+]([O-])c1ccc(O)c(C=Nc2cccc3ccccc23)c1,nt,19,17,2,nt,nt
CCCNCC(O)Cn1c2ccccc2n2c(=O)cc(C)c(C#N)c12 (stereo not drawn),-22,7,-9,8,12,0
NC(=O)C[n+]1cccc2ccccc21,-9,94*,-8,-3,3,12
O=C1NC(=S)N/C1=C/c1cc([N+](=O)[O-])ccc1O,-12,82*,6,39,9,-1
O=C(C1CCN(S(=O)(=O)c2ccc(-n3cnnn3)cc2)CC1)N1CCC(O)CC1,nt,nt,nt,nt,13,-3
OC(c1ccc(-c2ccccc2)[nH]1)C(F)(F)F (stereo not drawn),nt,nt,nt,nt,6,-91
C=CCn1c(Cc2c[nH]c3ccccc23)n[nH]c1=S,2,95*,-11,33,18,30
CC(=O)c1ccc(NC(=O)c2ccc3nc(-c4ccco4)c(-c4ccco4)nc3c2)cc1,-14,98*,41*,78*,27,-17
O=S(=O)(Nc1ncccn1)c1ccc(F)cc1,nt,24,-4,2,nt,nt
CCCC(c1nnnn1Cc1ccco1)N(Cc1cc2cc(C)ccc2[nH]c1=O)C1CCCC1 (stereo not drawn),nt,nt,nt,nt,12,68*
CC1(C)CC[C@]2(C(=O)O[C@@H]3O[C@H](CO)[C@@H](O)[C@H](O)[C@H]3O)CC[C@]3(C)C(=CCC4[C@@]5(C)CC[C@H](O[C@@H]6O[C@H](C(=O)O)[C@@H](O[C@H]7OC[C@@H](O)[C@@H](O)[C@@H]7O)[C@H](O)[C@H]6O)C(C)(C)C5CC[C@]43C)[C@@H]2C1 (stereo partly drawn),nt,nt,-5,7,nt,nt
CCc1nc(SCC(=O)Nc2cc(Cl)ccc2C)[nH]c(=O)c1C,nt,nt,nt,nt,7,8
Oc1c(Cl)cc(CN(Cc2cc(Cl)c(O)c(Cl)c2)C2CCCCC2)cc1Cl,nt,nt,nt,nt,44*,-13
O=C(NC1CCNCC1)NC12CC3CC(CC(C3)C1)C2,nt,nt,nt,nt,10,-163
CCCCNC(=O)c1sc(=S)n(-c2ccccc2OC)c1N,-19,69*,1,54,8,-13
O=C(NCC1(c2ccccc2)CCCC1)C(=O)NCC1(c2ccccc2)CCCC1,-1,-20,-2,2,2,19
Cc1ccccc1-c1csc(N)n1,nt,nt,-10,28,nt,nt
CCOc1ccc(NC(=O)CN2C(=O)COc3ccc(S(=O)(=O)N4CCCCC4)cc32)cc1,nt,30,-2,-2,nt,nt
C=CCNC(=S)NNC(=O)c1csc(C)c1CC,-4,81*,8,-7,7,22
